Source: PubChem BioAssay (Sanford-Burnham Center for Chemical Genomics)
The list is not random: actives were taken first. Their share in the collection is about 1.5%.
APJ antag = antagonists of human apelin receptor APJ, primary screen, CHO-K1 cells, beta-arrestin complementation, luminescence | P35414 | inhibition, % at 20 µM | 330,000 tested, 0.32% active;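 active means inhibition above about 40% at 20 µM, limit read from the data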;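 further: cells challenged with 10 nM apelin-13 agonist together with compound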
CCR6 antag = CCR6 receptor antagonists, primary screen, cell-based, CHO-K1, luminescence, beta-arrestin, uHTS. CHO-K1 CCR6 PathHunter beta-arrestin, CCL20-stimulated. 340,000 tested, 0.49% active. C-C chemokine receptor type 6 (Homo sapiens), P51684. inhibition, % at 20 µM;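 active means compounds whose inhibition of the agonist-driven luminescence signal at 20 µM reaches about 50%, limit read from the data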;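 further: cells stimulated with CCL20 at 14 nM final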
EBI2 block = EBI2 receptor antagonists, beta-arrestin recruitment, primary screen, cell-based, luminescence, 7a,25-OHC stimulation, uHTS; G-protein coupled receptor 183 (Homo sapiens), P32249; 7a,25-OHC stimulated; inhibition, % at 5 µM; 360,000 tested, 0.81% active; in the data active means inhibition above about 38%;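 further: enzyme fragment complementation signal reports receptor beta-arrestin coupling in cells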
CXCR6 block = CXCR6 receptor inhibitors, primary screen, cell-based, beta-arrestin, luminescence, CHO-K1 PathHunter, 1536-well; C-X-C chemokine receptor type 6 (Homo sapiens), O00574; inhibition, % at 20 µM; 360,000 tested, 0.36% active; in the data active means inhibition above about 34%, passing the limit was not always enough;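 further: antagonist mode with CXCL16 agonist at 10 nM final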
Target sequence (O00574 whole entry, looked up): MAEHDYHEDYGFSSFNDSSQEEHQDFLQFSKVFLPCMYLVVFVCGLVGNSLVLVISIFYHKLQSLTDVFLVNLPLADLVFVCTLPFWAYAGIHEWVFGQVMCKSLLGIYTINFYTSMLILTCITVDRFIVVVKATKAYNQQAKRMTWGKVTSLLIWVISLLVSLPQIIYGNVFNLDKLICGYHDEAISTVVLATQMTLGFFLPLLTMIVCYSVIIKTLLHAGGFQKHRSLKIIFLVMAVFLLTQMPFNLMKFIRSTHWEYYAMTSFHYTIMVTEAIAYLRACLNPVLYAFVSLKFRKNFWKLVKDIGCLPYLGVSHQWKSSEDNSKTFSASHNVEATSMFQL
APJ agonist = agonists of human apelin receptor APJ, primary screen, CHO-K1 cells, PathHunter beta-arrestin, luminescence; P35414; 0% DMSO wells, 100% apelin; activation, % at 20 µM; 330,000 tested, 0.11% active;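 active means activation more than six SD over the plate average, tested at 20 µM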
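Incubation: overnight seeding, 90 min compound at 25 °C, 1 h detection; test system: PathHunter CHO-K1 APJ (AGTRL-1) beta-arrestin reporter cells; amount: 1000 cells/well; doses: one dose, 20 µM compound, 1% DMSO; measured by: beta-gal luminescence; measure: agonist-driven arrestin binding to APJ; benchmarks: negative DMSO alone, positive Apelin-13 at 10 nM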
EBI2 conf = EBI2 antagonist hit retest, beta-arrestin, confirmation, cell-based, single concentration, luminescence, 7a,25-OHC stimulation; 7a,25-OHC antagonism; shares compounds with EBI2 block; 2,400 tested, 29% active; inhibition, % at 5 µM;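 active means inhibition of at least 50%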
EBI2 ag = EBI2 agonist activity of antagonist hits, confirmation, counter-screen for EBI2 antagonist project, cell-based, single concentration, agonist mode, luminescence. shares compounds with EBI2 block. EBI2-expressing cells, 60 min; 0% vehicle, 100% 7α,25-dihydroxycholesterol control. activation, % at 5 µM. 2,400 tested, under 10 active;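 active means activation of at least 50%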
bGal counter = E. coli beta-galactosidase enzyme inhibition, confirmation, counter-screen for EBI2 antagonist project, biochemical, luminescence, single concentration; shares compounds with EBI2 block; purified beta-galactosidase, luminescent Galacton Star, 15 min; inhibition, % at 5 µM; 2,400 tested, 1% active;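 active means replicate-average signal at least 3 plate SD below neutral wells, shown as high inhibition, flagging enzyme-inhibiting false positives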;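 further: higher means stronger loss of beta-gal luminescence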
A number is an active result; 0 = inactive; - = no result shown.

SMILES	APJ antag	CCR6 antag	EBI2 block	CXCR6 block	APJ agonist	EBI2 conf	EBI2 ag	bGal counter
O=C1CNC(=S)N1C1CCCCCC1	0	0	0	0	0	-	-	-
CCOc1ccc(NC(=S)N(CCc2ccncc2)C(C)C)cc1	0	0	51.6	0	0	0	0	0
COc1ccc(-c2cn3nc(SCC(=O)NCC4CCCO4)ccc3n2)cc1 (centres undefined)	0	0	67	0	0	0	0	0
COc1cc(C=C2C(=O)c3ccccc3C2=O)cc(OC)c1	0	0	0	0	0	-	-	-
CC(C)(C)c1nnc(N/N=C/c2ccccc2)n(N)c1=O	0	0	77	0	0	0	0	0
CCOc1ccc(NC(=O)COC(=O)CC2CC3CCC2C3)cc1 (centres undefined)	0	0	0	0	0	-	-	-
CN1CCN(C(=O)/C=C/c2ccccc2)CC1	0	0	44.8	0	0	0	0	0
O=C(COC(=O)c1cc(S(=O)(=O)N2CCCCC2)ccc1N1CCOCC1)c1ccccc1Cl	-	-	48.1	0	-	65.0	0	0
CCn1ccnc1C(O)(c1ccccc1)c1ccccc1	0	0	0	0	0	-	-	-
COc1ccccc1-c1ccc2c(c1)O[C@@H](CN(C)C(=O)Nc1cccc(F)c1)[C@H](C)CN([C@H](C)CO)S2(=O)=O	-	-	44	0	-	0	0	0
COC(=O)c1cccc(NC(=O)c2cc3ccccc3o2)c1	0	0	44.3	0	0	0	0	0
COc1ccc(-c2nc(N)ncc2Oc2ccccc2Br)c(O)c1	0	0	61.8	0	0	0	0	0
Cc1cc(SCC(=O)N/N=C/c2ccc(O)c(O)c2O)c(C)cc1Br	0	0	0	0	0	-	-	-
COc1ccccc1N(CC(=O)NCCSCc1ccc(C)cc1)S(=O)(=O)c1ccccc1	0	0	0	0	0	-	-	-
CCNC(=O)C1CCCN(C(=O)c2c(-c3ccccc3)noc2C)CC1 (centres undefined)	-	-	0	0	-	-	-	-
COc1ccc(N(CC(=O)NCCSCc2cccc(Cl)c2)S(C)(=O)=O)cc1Cl	0	0	0	0	0	-	-	-
Oc1cccc(/C=N/Nc2cc(N3CCCC3)nc(N3CCCC3)n2)c1	0	0	0	0	0	-	-	-
COC(=O)C1CCN(C(=O)/C=C/c2ccc3c(c2)OCO3)CC1	0	0	57	0	0	0	0	0
Cc1cccc(OCC(=O)N2CCN(C(=O)c3ccc([N+](=O)[O-])cc3)CC2)c1	0	0	47	0	0	0	0	0
O=C(/C=C/c1ccc(F)cc1)NC(=S)N1CCN(c2ccccn2)CC1	0	0	0	0	0	-	-	-
CC1CC(C)CN(c2ncc3c(n2)CC(c2ccc(Cl)cc2)CC3=O)C1 (centres undefined)	0	0	57	0	0	0	0	0
COc1ccccc1C(=O)NCC(=O)N/N=C(\C)Cc1ccccc1	0	0	0	0	0	-	-	-
O=C1Nc2ccccc2C1=Nc1cccc(Cl)c1	0	0	0	0	0	-	-	-
O=C(/C=C/C=C/c1ccc2c(c1)OCO2)N1CCCCC1	0	0	0	0	0	-	-	-
COc1ccc(S(=O)(=O)N2CCN(CCOc3ccc(Br)cc3)CC2)cc1OC	0	0	58	0	0	0	0	0
SMILES	APJ antag	CCR6 antag	EBI2 block	CXCR6 block	APJ agonist	EBI2 conf	EBI2 ag	bGal counter
COc1ccc(-c2cn(CC[C@@H]3CC[C@H](NC(=O)Cc4ccccn4)[C@@H](CO)O3)nn2)cc1	-	-	0	-	-	-	-	-
Cc1ccc(S(=O)(=O)N2CCN(C(=O)COC(=O)COc3ccccc3)CC2)cc1	0	0	0	0	0	-	-	-
COc1ccc(-c2cc(C(=O)Nc3ccc(C(N)=O)cc3)c3ccccc3n2)cc1	0	0	0	0	0	-	-	-
Cc1ccc(CNC(=O)C2CCN(S(=O)(=O)c3ccc(Br)s3)CC2)cc1	0	0	92	0	0	61	0	0
O=C1OC(c2ccccc2)Cc2cc(C(=O)N3CCN(c4ccc(F)cc4)CC3)ccc21 (centres undefined)	0	0	90	0	0	58	0	0
COc1cc(/C=N/NC(=O)c2nc(-c3ccccc3)n(-c3ccccc3)n2)ccc1O	0	0	0	0	0	-	-	-
O=C(NCCc1ccccc1)C1CCC(Cn2c(=O)c3ccccc3n(Cc3cccc(F)c3)c2=O)CC1 (centres undefined)	0	0	61.1	0	0	0	0	0
Cc1cccc(C)c1OCCSc1nc2ccccc2n1CC(=O)O	0	0	0	0	0	-	-	-
O=C(/C=C/c1cccs1)N1CCC2(CC1)Oc1ccc(Cl)cc1C(=O)C21CC(c2ccccc2)=NO1 (centres undefined)	0	0	61.0	0	0	0	0	0
O=C(c1csc2ccccc12)N1CCN(c2ccc(Cl)c(Cl)c2)CC1	0	0	0	0	0	-	-	-
COc1cc(/C=N/NC(=O)c2ccc(Cl)c(S(N)(=O)=O)c2)ccc1OCC(N)=O	0	0	0	0	0	-	-	-
Cc1ccc(C(=O)NCc2ccco2)cc1S(=O)(=O)N1CCCCC1	0	0	0	0	0	-	-	-
O=C(CCC(=O)N1CCOCC1)NCCc1ccccc1	0	0	0	0	0	-	-	-
C=CCNC(=O)c1cc(-c2ccncc2)nc2c(C)cc(C)cc12	0	0	0	0	0	-	-	-
O=C1C=C(c2cccc3c2sc2ccccc23)C[C@@H](c2ccc(Cl)cc2)C1	0	0	45.0	0	0	0	0	0
O=C(NCCOc1ccc(Cl)cc1)C1CCCCC1	0	0	61	0	0	0	0	0
O=C(Cn1ncc2c1-c1ccccc1OC2)N1CCN(c2ccccn2)CC1	0	0	0	0	0	-	-	-
